In ChEMBL document CHEMBL1136784, “Synthesis and biological evaluation of 14-alkoxymorphinans. 18. N-substituted 14-phenylpropyloxymorphinan-6-ones with unanticipated agonist properties: extending the scope of common structure-activity relationships” (J Med Chem, 2003) one finds Ki, ED50 and Ratio data, which are given here for ten compounds.

The target of assay [1] is Delta-type opioid receptor (Rattus norvegicus, UniProt P33533). The experiment in a line: In vitro binding affinity at opioid receptor delta 1 was determined in C6 rat glioma cells using [3H]Ile5,6 deltorphin II. It is filed as cell-based.
The next assay deals with Mu-type opioid receptor (Rattus norvegicus, UniProt P33535). In words: In vitro binding affinity at opioid receptor mu 1 was determined in C6 rat glioma cells using [3H]DAMGO. It is filed as cell-based.
In assay [2] the target is Kappa-type opioid receptor (Homo sapiens, UniProt P41145). In words: biochemical. It is filed as cell-based, CHO.
Assay [3] can be described thus: In vivo antinociceptive activity was determined upon subcutaneous administration in the mouse tail-flick test. It is filed as functional. Conditions: sc. Put shortly: (§1)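 Male ICR mice weighing 20-30 g, each animal tested only once. Drugs were given subcutaneously at a minimum of 3 doses, with 6-10 mice per dose. Assay procedures followed earlier published methods and their modifications.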
On the technique in general: Hot-plate and tail-flick tests time the reaction to a heat stimulus.

Assay [4] deals with Opioid receptors; mu and delta (Mus musculus) (UniProt P42866+P32300). In words: In vivo antinociceptive activity was determined upon subcutaneous administration in the mouse paraphenylquinone writhing test. It is filed as functional, organism-based. In outline: as §1
In general terms: Writhing tests count abdominal constrictions after an irritant is injected.

Assay [5] is described as follows: Selectivity ratio was determined. The arrangement: reference not given here.

“And” between values parts separate entries of the source, which are not always exact repeats. Equal entries are not always repeated.

Sequence of Delta-type opioid receptor (P33533 whole entry): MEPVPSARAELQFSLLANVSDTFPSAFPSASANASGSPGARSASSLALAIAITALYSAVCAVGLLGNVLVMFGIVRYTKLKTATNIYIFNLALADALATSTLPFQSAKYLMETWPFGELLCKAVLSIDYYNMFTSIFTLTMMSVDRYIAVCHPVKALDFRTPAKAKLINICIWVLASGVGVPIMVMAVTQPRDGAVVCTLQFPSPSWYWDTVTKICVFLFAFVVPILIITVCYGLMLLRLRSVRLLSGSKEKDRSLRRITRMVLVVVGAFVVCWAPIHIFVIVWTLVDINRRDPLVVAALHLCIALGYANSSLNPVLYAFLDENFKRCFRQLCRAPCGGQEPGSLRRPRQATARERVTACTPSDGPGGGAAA
Sequence of Mu-type opioid receptor (P33535 whole entry): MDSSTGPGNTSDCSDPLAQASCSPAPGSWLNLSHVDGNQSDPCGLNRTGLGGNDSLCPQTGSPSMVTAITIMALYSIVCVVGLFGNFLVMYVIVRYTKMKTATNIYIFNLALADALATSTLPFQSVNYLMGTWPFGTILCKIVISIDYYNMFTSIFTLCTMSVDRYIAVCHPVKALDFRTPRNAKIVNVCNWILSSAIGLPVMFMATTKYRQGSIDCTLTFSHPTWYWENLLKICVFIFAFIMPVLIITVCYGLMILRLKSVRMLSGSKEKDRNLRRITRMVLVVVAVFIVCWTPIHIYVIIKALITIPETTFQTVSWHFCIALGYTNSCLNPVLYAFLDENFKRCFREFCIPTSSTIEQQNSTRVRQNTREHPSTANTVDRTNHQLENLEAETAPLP
Sequence of Opioid receptors; mu and delta (Mus musculus) (P32300 whole entry, looked up): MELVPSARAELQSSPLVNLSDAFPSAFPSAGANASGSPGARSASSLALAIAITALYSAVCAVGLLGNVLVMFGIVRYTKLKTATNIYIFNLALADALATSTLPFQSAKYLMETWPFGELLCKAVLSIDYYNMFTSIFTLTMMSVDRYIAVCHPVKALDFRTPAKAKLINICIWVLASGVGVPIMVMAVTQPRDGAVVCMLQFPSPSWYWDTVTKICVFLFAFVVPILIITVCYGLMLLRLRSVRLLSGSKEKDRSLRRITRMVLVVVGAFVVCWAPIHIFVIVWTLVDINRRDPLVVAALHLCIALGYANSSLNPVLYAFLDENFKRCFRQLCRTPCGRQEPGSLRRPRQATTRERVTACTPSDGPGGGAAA
Sequence of Opioid receptors; mu and delta (Mus musculus) (P42866 whole entry, looked up): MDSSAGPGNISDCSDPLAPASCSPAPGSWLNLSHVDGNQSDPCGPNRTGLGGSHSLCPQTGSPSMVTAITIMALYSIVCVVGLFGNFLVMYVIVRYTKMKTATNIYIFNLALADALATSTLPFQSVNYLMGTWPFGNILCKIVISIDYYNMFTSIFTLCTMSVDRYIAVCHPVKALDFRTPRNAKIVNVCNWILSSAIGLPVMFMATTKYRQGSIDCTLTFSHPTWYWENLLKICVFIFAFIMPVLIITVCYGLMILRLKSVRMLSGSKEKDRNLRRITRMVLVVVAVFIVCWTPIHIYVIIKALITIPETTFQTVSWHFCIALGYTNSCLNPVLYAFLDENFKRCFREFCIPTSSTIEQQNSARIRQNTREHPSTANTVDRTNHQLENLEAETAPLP
Sequence of Kappa-type opioid receptor (P41145 whole entry): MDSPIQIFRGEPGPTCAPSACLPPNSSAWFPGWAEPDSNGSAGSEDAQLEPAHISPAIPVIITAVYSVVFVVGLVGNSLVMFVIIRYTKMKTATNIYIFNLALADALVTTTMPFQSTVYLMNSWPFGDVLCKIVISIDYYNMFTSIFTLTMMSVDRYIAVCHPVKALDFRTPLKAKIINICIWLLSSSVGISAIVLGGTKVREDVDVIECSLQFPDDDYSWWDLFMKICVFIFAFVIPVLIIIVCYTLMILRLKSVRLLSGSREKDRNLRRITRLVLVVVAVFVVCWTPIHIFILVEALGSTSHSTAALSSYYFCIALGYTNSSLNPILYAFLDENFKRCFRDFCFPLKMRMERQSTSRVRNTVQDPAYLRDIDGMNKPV

A word on the Ki: it is a dissociation constant, usually derived from enzyme kinetics or from competition with a known ligand. As usually defined, the ED50 is the midpoint of the dose-response relation. In the case of `O=C1CC[C@@]2(OCCCc3ccccc3)[C@H]3Cc4ccc(O)c5c4[C@@]2(CCN3CC2CCCO2)[C@H]1O5` (stereo partly specified), the figures for the inhibition constant Ki (in assay [1]; on Mu-type opioid receptor; in assay [2]) were 90 pM, 200 pM and 80 pM, respectively. For the same compound, the results for the ED50 in assay [3] and in assay [4] were 7 µg/kg and 2 µg/kg, respectively. The Ratio in assay [5] was 0.4 and 0.45.

In assay [2], `O=C1CC[C@@]2(OCCCc3ccccc3)[C@H]3Cc4ccc(O)c5c4[C@@]2(CCN3CC2CC2)[C@H]1O5` yielded a Ki of 410 pM. Moreover, the 50% effective dose (ED50) stood at 3 µg/kg in assay [3] and 6 µg/kg in assay [4].

As for `O=C1CC[C@@]2(OCCCc3ccccc3)[C@H]3Cc4ccc(O)c5c4[C@@]2(CCN3CCc2ccccc2)[C@H]1O5`, the 50% effective dose (ED50) in assay [3] is 110 µg/kg.

The compound `COc1ccc2c3c1O[C@H]1C(=O)CC[C@@]4(OCCCc5ccccc5)[C@@H](C2)N(CCc2ccccc2)CC[C@]314` registered an ED50 in assay [3] of 80 µg/kg.

For the compound `CN1CC[C@]23c4c5ccc(O)c4O[C@H]2[C@@H](O)C=C[C@H]3[C@H]1C5` [MORPHINE], the results for the ED50 in assay [3] and in assay [4] were 1900 µg/kg and 400 µg/kg, respectively.

As for `CO[C@@]12CCC(=O)[C@]3(C)Oc4c(O)ccc5c4[C@@]31CCN(C)[C@@H]2C5`, the values for the inhibitory constant (Ki) (in assay [1]; on Mu-type opioid receptor; in assay [2]) were 40900 pM, 23 pM and 304000 pM, respectively. Further, the values for the ED50 in assay [3] and in assay [4] were 30 µg/kg and 9 µg/kg, respectively.

`CCCN1CC[C@]23c4c5ccc(O)c4O[C@H]2C(=O)CC[C@@]3(OCCCc2ccccc2)[C@H]1C5`: the Ki turned out to be 930 pM in assay [1], 90 pM on Mu-type opioid receptor and 370 pM in assay [2]. Besides, the 50% effective dose (ED50) in assay [3] was determined as 2 µg/kg; in assay [4] it was 0.9 µg/kg. Besides, the Ratio in assay [5] was 4.11 and 10.3.

Regarding `C=CCN1CC[C@]23c4c5ccc(O)c4O[C@H]2C(=O)CC[C@@]3(OCCCc2ccccc2)[C@H]1C5`, the values for the Ki in assay [1] and in assay [2] were 260 pM and 110 pM, respectively. Also, in assay [3], the ED50 came to 6 µg/kg.

For the compound `COc1ccc2c3c1O[C@H]1C(=O)CC[C@@]4(OCCCc5ccccc5)[C@@H](C2)N(CC2CCCO2)CC[C@]314` (stereo partly specified), the Ki in assay [1] is 6200 pM; at Mu-type opioid receptor it was 3800 pM; in assay [2], 61400 pM. Besides, the 50% effect level in assay [3] (ED50) was put at a dose of 760 µg/kg.

Take `O=C1CC[C@@]2(OCCCc3ccccc3)[C@H]3Cc4ccc(O)c5c4[C@@]2(CCN3CC2CCC2)[C@H]1O5`: the Ki stood at 460 pM in assay [1], 250 pM on Mu-type opioid receptor and 490 pM in assay [2]. Further, it took a dose of 8 µg/kg to reach the 50% effect level in assay [3] (ED50). In addition, in assay [5], the Ratio was 1.96 and 1.84.
